# NPY1 pot ag: human NPY-Y1 potentiation or agonism, primary screen; NPY-Y1 expressing cells, potentiator/agonist activation; P25929; activation, % at 3.6 µM; 220,000 compounds, 0.37% hits; in the data active = activation above about 33%, passing the limit was not always enough;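 note: cells stimulated with NPY at EC10 then isoproterenol at EC100; 0% = low agonist plus stimulus and 100% = saturating agonist plus stimulus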
# NPY Y2 blocker: antagonists of human neuropeptide Y receptor Y2; inhibition, % at 2.7 µM; NPY-Y2 expressing cells, antagonist mode; 140,000 compounds, 0.99% hits; P49146; in the data active = inhibition above about 17%;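 note: 0% = vehicle with agonist challenge and 100% = reference antagonist with challenge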
# NPY-Y1 antag: antagonists of human neuropeptide Y receptor Y1; HEK293-CNG Y1 cells, membrane potential fluorescence; NPY at EC95, then isoproterenol; inhibition, % at 3.6 µM; 200,000 compounds, 1% hits; AID 1040;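 active = inhibition above the campaign mean inhibition of all tested compounds plus 3 SD, cut at about 20% in these data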;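 note: 0% = DMSO wells given NPY plus isoproterenol and 100% = isoproterenol alone without NPY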
#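 Material: HEK293 Y1/CNG channel cell line | Also added: NPY (25 nM), isoproterenol (1 µM), Ro 20-1724 (25 µM) | Compound: One concentration, 3.6 µM, in 0.4% DMSO | Schedule: 3 h dye uptake, 1 h room-temperature compound, 45 min post-isoproterenol | Signal: Membrane-potential fluorescent dye readout | Read-out: % inhibition of NPY effect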
# Furin inhibitor: human furin inhibition | P09958 | inhibition, % at 20 µM or 30 µM | purified furin, fluorogenic substrate cleavage | 220,000 compounds, 0.061% hits | AID 463115; in the data active = inhibition above about 25%
# Target sequence (P09958 108-714 limits assumed): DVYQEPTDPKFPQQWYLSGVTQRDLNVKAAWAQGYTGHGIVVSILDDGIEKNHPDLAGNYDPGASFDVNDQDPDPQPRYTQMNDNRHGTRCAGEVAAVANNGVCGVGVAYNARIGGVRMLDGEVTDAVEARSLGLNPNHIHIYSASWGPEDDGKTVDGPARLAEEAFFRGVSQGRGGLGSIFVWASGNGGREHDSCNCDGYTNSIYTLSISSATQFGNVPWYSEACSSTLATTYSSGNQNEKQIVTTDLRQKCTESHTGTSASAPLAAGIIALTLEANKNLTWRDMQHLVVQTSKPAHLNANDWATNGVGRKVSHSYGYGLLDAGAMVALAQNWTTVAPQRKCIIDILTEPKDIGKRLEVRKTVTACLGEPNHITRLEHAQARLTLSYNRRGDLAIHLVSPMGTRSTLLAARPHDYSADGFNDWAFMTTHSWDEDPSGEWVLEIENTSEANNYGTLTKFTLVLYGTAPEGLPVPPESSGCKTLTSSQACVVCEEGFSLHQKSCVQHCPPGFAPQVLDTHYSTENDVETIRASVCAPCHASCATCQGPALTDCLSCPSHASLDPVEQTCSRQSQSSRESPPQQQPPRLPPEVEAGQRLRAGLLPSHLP
# NPY-Y2 PAM-ag: potentiates or activates human NPY-Y2 receptor; P49146; cells expressing NPY-Y2, potentiator/agonist read-out; activation, % at 3.6 µM; 220,000 compounds, 0.45% hits; in the data active = activation above about 27%;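 note: cells stimulated with NPY near EC25 plus isoproterenol at EC100; 0% = vehicle plus submaximal agonist and 100% = vehicle plus saturating agonist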
# KCC2 mod: KCC2 (human) Cl- transport modulation | Q9H2X9 | KCC2 cells, thallium flux FluoZin-2 fluorescence | B-score of Tl+ flux slope (higher = more flux/activation; lower = inhibition) at 10 µM | 190,000 compounds, 2.2% hits;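 active = thallium flux slope and its plate-corrected score both differing from the plate sample mean at a set confidence after two filtering rounds, in either direction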;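 note: slope of fluorescence scaled to starting intensity during 10 to 20 s after thallium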
# KCC2 secondary: KCC2 (human) modulation, secondary assay; shares compounds with KCC2 mod; HEK293-KCC2, thallium flux, FluoZin2 fluorescence; active compounds read high; normalised thallium flux (F/F0 slope) at 10 µM; 3,700 compounds, 15% hits; AID 1713;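 active = thallium flux slope above the same plate's solvent-only control mean plus 3 SD; inconclusive = the two replicate wells disagree; inactive = no significant difference from solvent-only control wells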
# KCC2 bumet counter: bumetanide-insensitive thallium flux in KCC2 cells with ouabain, counter-screen; 3,700 compounds, 49% hits; HEK293-KCC2 + bumetanide/ouabain, thallium flux FluoZin2; active compounds read high; normalized thallium flux at 10 µM; shares compounds with KCC2 mod;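 active = thallium entry rate above the same plate's blocked-transporter control wells by more than 3 SD; inconclusive = the two repeat wells disagree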;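 note: raw slope of fluorescence over initial fluorescence between 10 and 20 s after thallium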
# KCC2 secondary2: KCC2 (human) modulation, second secondary assay | AID 1715 | HEK293-KCC2, thallium flux FluoZin2 fluorescence; actives lie on both sides; F/F0 rise rate, 10–20 s post-thallium | normalized thallium flux at 10 µM | 3,700 compounds, 23% hits | shares compounds with KCC2 mod;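 active = thallium flux slope more than 3 SD above or below the plate's solvent-only control mean, mostly below; inconclusive = the two repeat wells disagreed; inactive = no significant shift from solvent-only controls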;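 note: raw slope with 0.1% DMSO as baseline and bumetanide as block control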
# HEK counter1: acts in parental HEK cells, KCC2 counter-screen; shares compounds with KCC2 mod; HEK293 parental cells, thallium flux FluoZin2, ouabain; baseline-ratio fluorescence slope, 10–20 s after thallium; thallium flux rate (normalised fluorescence) at 10 µM; 3,700 compounds, 46% hits;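 active = thallium flux rate significantly above the same plate's solvent-only control wells, beyond their mean plus 3 SD; inconclusive = the two replicate wells gave conflicting results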
# KCC2 ouabain: modulates human KCC2 on retest with ouabain. raw Tl+ flux slope (below DMSO = inhibition, above = activation) at 10 µM. shares compounds with KCC2 mod. AID 1717. HEK293-KCC2, thallium flux FluoZin2 fluorescence; bidirectional: low = inhibitor, high = activator. 3,700 compounds, 48% hits;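 active = thallium flux slope beyond 3 SD from same-plate DMSO control mean in most replicates, usually higher, sometimes lower; inconclusive = repeat tests gave conflicting results; inactive = no significant difference from controls in most replicates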;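 note: slope of initial-normalized fluorescence between seconds 10 and 20 after thallium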
# HEK293 Tl flux2: acts in parental HEK cells, second KCC2 counter-screen; shares compounds with KCC2 mod; HEK293 parental, thallium flux FluoZin-2 fluorescence slope; thallium flux slope at 10 µM; 3,700 compounds, 33% hits; AID 1718;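 active = thallium flux slope above the same plate's solvent-control mean plus 3 SD in both duplicate wells; inconclusive = duplicate wells that disagreed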;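 note: run without ouabain in cells lacking the KCC2 cotransporter; slope of fluorescence scaled to its starting value between 10 and 20 s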
# An asterisk follows results filed as active; ? = inconclusive; nt = not tested or not shown. Rows were chosen to be rich in hits. Some 3.7% of all compounds tested hit in one or more screens of this group.
SMILES,NPY1 pot ag,NPY Y2 blocker,NPY-Y1 antag,Furin inhibitor,NPY-Y2 PAM-ag,KCC2 mod,KCC2 secondary,KCC2 bumet counter,KCC2 secondary2,HEK counter1,KCC2 ouabain,HEK293 Tl flux2
CC(c1ccc(F)cc1)n1c(-c2cccs2)n[nH]c1=S (stereo unspecified),-23,nt,2,3,-17,5.2*,0.0056,0.017*,0.032,0.014*,?,0.016*
COc1cccc(C2c3c(oc4ccc(F)cc4c3=O)C(=O)N2CCCN2CCOCC2)c1 (stereo unspecified),12,2,1,-20,10,11*,0.0071,0.011*,0.03,0.013*,?,0.014*
O=C(Nc1ccc(Cl)cc1)N(CCCN1CCOCC1)Cc1cccs1,15,1,-1,-14,9,1,nt,nt,nt,nt,nt,nt
Cc1cc(N(CCO)CCO)ccc1C(c1ccc(N(CCO)CCO)cc1C)c1ccccc1Cl,45,-4,-5,-14,11,-0.038,nt,nt,nt,nt,nt,nt
CCNC(=O)OCc1cn(-c2ccccc2)nn1,1,nt,-1,-13,2,0.93,nt,nt,nt,nt,nt,nt
COc1cccc(N2CCN(c3ncnc4c3[nH]c3ccccc34)CC2C)c1 (stereo unspecified),28,11,6,-5,2,-1.6,nt,nt,nt,nt,nt,nt
O=C(NCc1cccnc1)/C(=C\c1ccc(-c2ccc(Br)cc2)o1)S(=O)(=O)c1ccccc1,-57,7,12,-9,-24,-1.1,nt,nt,nt,nt,nt,nt
COc1ccc(CC(=O)Nc2ccc(-c3nc4cc(C)ccc4o3)c(O)c2)cc1OC,-1,0,-4,-56,-10,-5.4*,0.017,0.0048,0.03,0.0074,0.017,0.01
CCc1c(C)sc(NC(=O)c2cc(C(C)C)on2)c1C#N,-14,nt,6,-9,2,7.3*,0.011,0.027*,0.039,?,0.031*,?
COc1ccc(CCn2c(O)cc3nn(-c4nc5ccccc5s4)c(=O)c-3c2C)cc1,12,nt,nt,-1,-6,3.7*,0.007,0.0077*,0.03,0.01*,0.021,?
CCC(C)C(N)C(=O)NC(CCC(=O)OCc1ccccc1)C(N)=O (stereo unspecified),-10,-1,-1,-18,2,nt,nt,nt,nt,nt,nt,nt
COCCNC(=S)N/N=C(\C)c1ccc(Cl)s1,6,nt,nt,-7,-14,32*,0.014*,0.06*,0.033,0.02*,0.039*,0.012*
O=C(CSCc1cccc(Cl)c1)Nc1ccccc1-c1ccccc1,-31,10,8,-7,-5,-1.3,nt,nt,nt,nt,nt,nt
Cc1ccc(S(=O)(=O)NC(C)C(=O)NC2CCCCCC2)cc1 (stereo unspecified),-12,0,3,-20,-11,0.0074,nt,nt,nt,nt,nt,nt
CCC(C)(C(=O)NC1CCCC1)N(Cc1cccs1)C(=O)c1ccccn1 (stereo unspecified),-18,nt,16,-20,-5,-0.29,nt,nt,nt,nt,nt,nt
CCOC(=O)C1(CCc2ccccc2)CCN(C(=O)CCn2cncn2)CC1,16,nt,-6,-24,12,nt,nt,nt,nt,nt,nt,nt
COc1ccc(C(=O)NNC(=S)NC(=O)c2cc(-c3ccccc3)nc3ccccc23)cc1,14,0,5,-20,-12,6.6*,0.0072,0.017*,0.032,0.022*,0.026*,0.015*
COc1ccc(/C(O)=C/Sc2nnc(Cc3ccccc3)o2)cc1,-31,7,4,-12,-24,-4.9*,0.0063,0.0053,0.025*,0.0065,0.013*,?
Cc1ccc(O)c(C2=NCCNC(C(F)(F)F)=C2)c1,20,1,-2,0,1,-0.11,nt,nt,nt,nt,nt,nt
O=C(Nc1ccc(Cl)cc1)N1CCC(CO)(Cc2ccccc2)CC1,20,nt,-3,-28,-1,-3.2*,0.0092,?,0.034,0.0081,?,0.011
N#Cc1c(NC(=O)c2ccccc2)sc2c1CCC2,-7,6,-6,-1,-16,nt,0.0066,0.0041,0.028,0.0075,0.018,0.01
CCC/C=C(\CCC)C(NS(=O)(=O)c1cccc2cccnc12)c1ccc(C(=O)OC)cc1 (stereo unspecified),-34,4,-1,1,6,-0.53,nt,nt,nt,nt,nt,nt
CCOC(=O)c1c(-c2cccs2)csc1NC(=O)CCCC(=O)O,-29,13,6,-10,-34,nt,0.016,0.006*,0.027,?,0.015,0.0089
COC(=O)C1CCN(C(=O)COC(=O)CCc2nc3ccccc3c(=O)[nH]2)CC1,-2,-1,4,-28,-2,4.6*,0.0099,0.0072,0.035,0.0072,0.023,?
Cn1c(=O)c2c(nc(CN3CCN(C(c4ccccc4)c4ccccc4)CC3)n2CC(N)=O)n(C)c1=O,8,1,-6,-9,-3,-2.6*,0.011,0.0068,0.03,0.0077,0.034,?
SMILES,NPY1 pot ag,NPY Y2 blocker,NPY-Y1 antag,Furin inhibitor,NPY-Y2 PAM-ag,KCC2 mod,KCC2 secondary,KCC2 bumet counter,KCC2 secondary2,HEK counter1,KCC2 ouabain,HEK293 Tl flux2
COc1cccc(/C=N/NC(=O)NC2CCCCC2)c1O,-11,nt,nt,-5,4,nt,nt,nt,nt,nt,nt,nt
COc1cccc(N2CCN(S(=O)(=O)c3ccc4nc(-c5ccccc5)[nH]c4c3)CC2)c1,10,1,-1,-11,3,9.1*,0.0087,0.0051,0.031,0.0078,0.019,0.01
Cc1cccc(N(C)S(=O)(=O)c2cccc3nsnc23)c1,2,4,6,-12,12,-0.68,nt,nt,nt,nt,nt,nt
Cc1c(Cc2ccccc2)sc(NC(=O)/C=C/c2cccc3ccccc23)c1C(N)=O,-6,6,2,-15,-1,1.2,nt,nt,nt,nt,nt,nt
CN1CCN(C(=O)c2cc3c(s2)-c2ccccc2S(=O)(=O)C3)CC1,-1,2,-2,-15,-5,0.43,nt,nt,nt,nt,nt,nt
CCc1cccc(Nc2cnn(C34C[C@@H]5C[C@@H](CC(CC(=O)O)(C5)C3)C4)c(=O)c2Cl)c1,9,nt,-3,-9,10,0.94,nt,nt,nt,nt,nt,nt
Cc1ccnc(NC(=S)NC(=O)/C=C/c2ccc(Cl)cc2)c1,16,1,8,-19,8,-0.034,nt,nt,nt,nt,nt,nt
